Test results reported in ChEMBL document CHEMBL1255242, “Concentrations of dapivirine in the rhesus macaque and rabbit following once daily intravaginal administration of a gel formulation of [14C]dapivirine for 7 days” (Antimicrob Agents Chemother, 2008).

Assays:
[1] = Drug level in rhesus monkey ileac lymph node at 1 ml/day administered intravaginally for 7 days measured 24 hrs after final dose by LC-MS/MS analysis; type: ADME, tissue-based, Macaca mulatta; details: read-out: Drug uptake
In short: (§1)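 Nine female macaques were sedated with ketamine (5–20 mg/kg) and given 1 ml/day of [14C]dapivirine gel (nominal 0.09 mg/ml, 15 μCi/ml) intravaginally once daily for 7 days. Three animals per time point were killed (iv pentobarbital, 65 mg/kg) at 1, 24 and 48 h after the final dose. Vaginal wall, ectocervix, and inguinal and iliac lymph nodes were assayed by LC-MS/MS (0.250–250 ng/g). Values below LLOQ were set to 0 for means.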

[2] = Drug level in rhesus monkey vaginal tissue at 1 ml/day administered intravaginally for 7 days measured 48 hrs after final dose by LC-MS/MS analysis; type: ADME, Macaca mulatta, Vagina; details: read-out: Drug uptake; in short: as §1
[3] = Drug level in rhesus monkey inguinal lymph node at 1 ml/day administered intravaginally for 7 days measured 24 hrs after final dose by LC-MS/MS analysis; type: ADME, tissue-based, Macaca mulatta; details: read-out: Drug uptake; in short: as §1
[4] = Drug level in rhesus monkey cervical tissue at 1 ml/day administered intravaginally for 7 days measured 1 hr after final dose by LC-MS/MS analysis; type: ADME, Macaca mulatta; details: read-out: Drug uptake; in short: as §1
[5] = Drug level in rhesus monkey ileac lymph node at 1 ml/day administered intravaginally for 7 days measured 48 hrs after final dose by LC-MS/MS analysis; type: ADME, tissue-based, Macaca mulatta; details: read-out: Drug uptake; in short: as §1
Plasma [6] = assay: Drug level in rabbit plasma at 0.5 ml/day administered intravaginally for 7 days by liquid scintillation counting; details: other, 168 h
[7] = Drug level in rhesus monkey vaginal tissue at 1 ml/day administered intravaginally for 7 days measured 24 hrs after final dose by LC-MS/MS analysis; type: ADME, Macaca mulatta, Vagina; details: read-out: Drug uptake; in short: as §1
[8] = Drug level in rhesus monkey inguinal lymph node at 1 ml/day administered intravaginally for 7 days measured 48 hrs after final dose by LC-MS/MS analysis; type: ADME, tissue-based, Macaca mulatta; details: read-out: Drug uptake; in short: as §1
[9] = Drug level in rhesus monkey cervical tissue at 1 ml/day administered intravaginally for 7 days measured 48 hrs after final dose by LC-MS/MS analysis; type: ADME, Macaca mulatta; details: read-out: Drug uptake; in short: as §1
Plasma [10] = assay: Drug level in rhesus monkey plasma at 1 ml/day administered intravaginally for 7 days by LC-MS/MS analysis; type: ADME, cell-free, Macaca mulatta; details: other, 168 h, in the assay text read “liquid scintillation counting” for “LC-MS/MS analysis”
[11] = Drug level in rabbit vaginal tissue at 0.5 ml/day administered intravaginally for 7 days measured 1 hr after final dose by […]; type: ADME, Oryctolagus cuniculus, Vagina; details: read-out: Drug uptake
In short: (§2)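 Six female rabbits received 0.5 ml/day of [14C]dapivirine gel (nominal 0.09 mg/ml, 15 μCi/ml) intravaginally once daily for 7 days by feeding tube inserted about 6 cm, with a collar for about 8 h. Two rabbits per time point were killed at 1, 8 and 24 h after the final dose. PBS-rinsed vaginal wall and ectocervix were homogenized in 2:1 H2O-ACN and extracted with t-butylmethylether. A single LC-MS/MS run was used (0.250–250 ng/g; 10-point weighted quadratic calibration).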

[12] = Drug level in rhesus monkey ileac lymph node at 1 ml/day administered intravaginally for 7 days measured 1 hr after final dose by LC-MS/MS analysis; type: ADME, tissue-based, Macaca mulatta; details: read-out: Drug uptake; in short: as §1
[13] = Drug level in rhesus monkey inguinal lymph node at 1 ml/day administered intravaginally for 7 days measured 1 hr after final dose by LC-MS/MS analysis; type: ADME, tissue-based, Macaca mulatta; details: read-out: Drug uptake; in short: as §1
[14] = Drug level in rhesus monkey vaginal tissue at 1 ml/day administered intravaginally 7 days measured 1 hr after final dose by LC-MS/MS analysis; type: ADME, Macaca mulatta, Vagina; details: read-out: Drug uptake; in short: as §1
[15] = Drug level in rhesus monkey cervical tissue at 1 ml/day administered intravaginally for 7 days measured 24 hrs after final dose by LC-MS/MS analysis; type: ADME, Macaca mulatta; details: read-out: Drug uptake; in short: as §1
[16] = Drug level in rabbit cervical tissue at 0.5 ml/day administered intravaginally for 7 days measured 24 hrs after final dose by […]; type: ADME, Oryctolagus cuniculus; details: read-out: Drug uptake; in short: as §2

Cc1cc(C)c(Nc2ccnc(Nc3ccc([14C]#N)cc3)n2)c(C)c1 [[14C]DAPIVIRINE]
concentration at 24 h [1]: 11.6 ng/g
concentration at 48 h [2]: 515 ng/g
concentration at 24 h [3]: 1.77 ng/g
concentration at 1 h [4]: 2400 ng/g
concentration at 48 h [5]: 1.16 ng/g
Drug uptake (Plasma [6]): 246 dpm/ml
concentration at 24 h [7]: 1160 ng/g
concentration at 48 h [8]: 0.48 ng/g
concentration at 48 h [9]: 81 ng/g
Drug uptake (Plasma [10]): <= 83 dpm/ml
concentration at 1 h [11]: > 3000 ng/g
concentration at 1 h [12]: 14.9 ng/g
concentration at 1 h [13]: 10.6 ng/g
concentration at 1 h [14]: 4260 ng/g
concentration at 24 h [15]: 271 ng/g
concentration at 24 h [16]: ≥ 2.5 ng/g
